{"data": "Measured values collected from several papers", "read-out": "enzyme activity", "mode": "inhibitor", "RET Y791F": "Proto-oncogene tyrosine-protein kinase receptor Ret (RET, Homo sapiens, UniProt P07949, Y791F)", "RET": "Proto-oncogene tyrosine-protein kinase receptor Ret (RET, Homo sapiens, UniProt P07949)", "RET V804L": "Proto-oncogene tyrosine-protein kinase receptor Ret (RET, Homo sapiens, UniProt P07949, V804L)", "note": "Each line is one published result; the experiments were not run side by side."}
{"Compound": "CC/C(=N\\NC(=O)NCc1cccc(O)c1)c1ccc(O)c(C)c1O", "target": "Proto-oncogene tyrosine-protein kinase receptor Ret (RET, Homo sapiens, UniProt P07949, M918T)", "setting": "0.1 µM", "inhibition [%]": 1.1}
{"Compound": "COc1cc2ncnc(Nc3ccc(Oc4ccccc4)c(C)c3C)c2cc1OC", "target": "RET Y791F", "setting": "1 µM", "inhibition [%]": 31}
{"Compound": "CCCS(=O)(=O)Nc1ccc(F)c(C(=O)c2c[nH]c3ncc(-c4ccc(Cl)cc4)cc23)c1F", "target": "RET", "setting": "1 µM", "inhibition [%]": "< 10"}
{"Compound": "CNC(=O)c1cc2c(Oc3ccc(NC(=O)C4(C(=O)Nc5ccc(F)cc5)CC4)cc3)ccnc2cc1OC", "target": "RET V804L", "test": "radiometric", "setting": "1 µM", "inhibition [%]": 90}
{"Compound": "COc1cc2ncnc(Nc3ccc(Oc4ccccc4)cc3C)c2cc1OC", "target": "RET", "setting": "1 µM", "inhibition [%]": 34}
{"Compound": "C=CC(=O)Nc1cc(Nc2nccc(Nc3cc(Cl)c(F)cc3C(C)(C)O)n2)c(OC)cc1N1CC[C@@H](N(C)C)C1", "target": "RET V804L", "setting": "1 µM", "inhibition [%]": 8}
{"Compound": "CNCc1ccc(-c2cc(-c3nc(-c4ccc(S(=O)(=O)C(C)C)cc4)cnc3N)on2)cc1", "target": "RET", "setting": "0.4 µM", "inhibition [%]": 22}
{"Compound": "COc1cc(-c2cc(-c3ccc(N4CCNCC4)cc3)cnc2N)cc(OC)c1OC", "target": "RET Y791F", "setting": "0.1 µM", "inhibition [%]": 3}
